Source: PubChem BioAssay
A selection: hits, their analogues and other compounds. The true share with any hit is near 3.5%.
MrgX1 allo act: allosterically activates human MrgX1 receptor signaling | 310,000 tested, 0.63% active | MrgX1-HEK293, Fluo-4 calcium flux, FDSS; stronger effect = higher value | Q96LB2 | B-score at 10 µM;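 active = plate-corrected calcium response at least 3 library SD above typical, normal starting fluorescence, not activating the receptor alone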;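 also: compound read alongside a low EC10 to EC30 dose of BAM8-22 agonist; peak minus trough fluorescence over baseline measured at the second addition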
Target sequence (Q96LB2 whole entry, looked up): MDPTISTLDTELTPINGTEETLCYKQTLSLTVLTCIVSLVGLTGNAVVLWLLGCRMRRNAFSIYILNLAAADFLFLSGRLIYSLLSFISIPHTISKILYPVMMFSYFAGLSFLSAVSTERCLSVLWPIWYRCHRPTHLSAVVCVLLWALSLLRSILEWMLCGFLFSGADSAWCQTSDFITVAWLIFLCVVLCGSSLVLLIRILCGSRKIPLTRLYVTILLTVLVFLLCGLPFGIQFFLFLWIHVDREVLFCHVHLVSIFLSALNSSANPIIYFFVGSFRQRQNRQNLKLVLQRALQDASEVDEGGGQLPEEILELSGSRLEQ
RGS4 act: potentiators or activators of RGS4. AID 463111. B-score at 10 µM. HEK293 M3R/inducible RGS4, carbachol calcium flux Fluo4; stronger effect = lower value. 310,000 tested, 0.92% active;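 active = B-score of the integrated calcium signal more than 4 SD below the library mean, with starting fluorescence not abnormally high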;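 also: negative B-score means reduced calcium response which marks RGS4 activation or potentiation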
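Material: Inducible-RGS4 HEK293 cells carrying M3 receptor; also added: carbachol at ECmax as muscarinic agonist stimulus; incubation: compound preincubation 20 min at room temperature before agonist; signal: Fluo4-AM (2 µM) calcium-flux fluorescence, kinetic read; measure: integrated calcium ratio converted to B score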
MrgX1 antag: antagonists of human MrgX1 receptor; Q96LB2; MRGX1-HEK293 calcium flux, Fluo-4, BAM8-22 antagonism; stronger effect = lower value; B-score at 10 µM; 310,000 tested, 1.3% active;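 active = calcium-response B-score plate-corrected more than 3 library SD below zero, starting fluorescence within 5 deviations, no agonist response on first addition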;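 also: peak minus trough fluorescence over baseline after final BAM8-22 challenge near maximal dose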
RGS4 inh: human RGS4 inhibition | B-score at 10 µM | P49798 | HEK293 M3R/RGS4 inducible, Fluo-4 calcium flux; stronger effect = higher value; triggered by carbachol at its EC20 | 310,000 tested, 0.45% active;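 active = B-score, a plate-corrected calcium signal, over three deviations above library mean, with baseline fluorescence within five deviations of library mean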;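 also: RGS4 expression induced by doxycycline in cells with stable M3 receptor; B-score is computed from the integrated fluorescence ratio over baseline after carbachol; higher B-score means a larger calcium signal and so more RGS4 inhibition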
Target sequence (P49798 whole entry, looked up): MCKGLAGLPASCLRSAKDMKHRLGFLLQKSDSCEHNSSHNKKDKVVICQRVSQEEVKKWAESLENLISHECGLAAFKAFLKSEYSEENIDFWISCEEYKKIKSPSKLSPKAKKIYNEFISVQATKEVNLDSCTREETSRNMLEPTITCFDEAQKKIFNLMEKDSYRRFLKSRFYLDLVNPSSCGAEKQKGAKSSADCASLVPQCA
MrgX1 agonist: agonists of human MrgX1 receptor. MrgX1-HEK293 cells, Fluo-4 calcium fluorescence, agonist mode; stronger effect = higher value. B-score at 10 µM. 310,000 tested, 0.44% active;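 active = calcium response B-score plate-corrected fluorescence ratio at least 3 library SD, with starting fluorescence B-score inside 5 SD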
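Test system: Stable human MrgX1 HEK293 cell line | Schedule: Overnight plating before 1 h dye loading | Read-out basis: Baseline-normalised fluorescence change ratio, B-scored | Detection: Kinetic calcium dye fluorescence, Fluo-4 NW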
Of the large screens only hits and unclear results are named; the others gave an inactive call.

c1ccc(Cc2noc(CN3CCN(C4CCc5ccccc5C4)CC3)n2)cc1 (stereo not given)	none
COc1ccc(C2N(c3ccccc3)C(=S)N3CCCN23)cc1 (stereo not given)	none
CCOC(=O)CCSc1nc(C(C)(C)C)cc(C(F)(F)F)c1C#N	RGS4 act -7.2
Cc1cc(=O)oc2cc(NC(=O)c3cc([N+](=O)[O-])ccc3N3CCOCC3)ccc12	none
CC(C)CN1CCNC(=O)C1CC(=O)NCc1cnn(-c2cccc(F)c2)c1 (stereo not given)	none
CCCNC(=O)[C@H](C)NC(=O)c1ccc(Br)cc1	none
O=C1NC(=S)S/C1=C\c1ccc2ccccc2c1	MrgX1 antag -4.9
Cc1cc(/C=N/n2cnnc2)c(C)n1-c1ccc(OCc2ccc(Cl)cc2Cl)cc1	RGS4 act -8.3
COC(=O)C1=C(C)NC(C)=C(C(=O)OC)C1c1ccccc1[N+](=O)[O-]	RGS4 act -8.5
Cc1cc(C=C2C(=O)c3ccccc3C2=O)c(C)n1-c1cccc(C(=O)O)c1	MrgX1 allo act 10
COc1ccc(/C=N/NC(=O)c2ccncc2)cc1CSc1nc2ccccc2s1	none
O=C(Cn1cnc2c(nnn2Cc2ccc(F)cc2)c1=O)NCc1ccc(F)cc1	none
O=C(c1ccco1)N1CCN(Cc2nc(-c3cccs3)no2)CC1	none
CCCCCCn1nc(C(=O)OCC(=O)c2c(N)n(C)c(=O)n(C)c2=O)c2ccccc2c1=O	RGS4 act -8.7
Cc1ccc(/C=c2\sc3n(c2=O)CN(c2ccc(Br)cc2)CN=3)o1	none
CCOC(=O)Nc1ccc2c(c1)N(C(=O)CCN(C)C)c1ccccc1S2	RGS4 act -7
N#CC1=C(N)SC(N)=C(C#N)C1c1c(Cl)cccc1Cl	MrgX1 agonist 42
O/C(=C\c1nc2ccccc2nc1/C=C(\O)c1ccccc1)c1ccccc1	MrgX1 allo act 14
COC(=O)[C@@H]1C[C@H]2CC[C@H](O)C[C@H]2N1Cc1ccccc1OS(=O)(=O)c1ccc(C)cc1	none
CC(Nc1ccccc1N1CCCCC1)C(=O)N1CCc2ccccc21 (stereo not given)	none
Oc1ccc(COCc2ccccc2)c2cccnc12	MrgX1 antag -5.6
C=CCOc1cccc(C(=O)/C=C2/C(=O)Nc3ccccc32)c1	RGS4 inh 5.8
N=c1c(S(=O)(=O)c2ccc(Cl)cc2)cc2c(=O)n3ccccc3nc2n1Cc1ccco1	none
Cc1cc(OCCN2CCC(Cc3ccccc3)CC2)ccc1[N+](=O)[O-]	RGS4 act -8
COC(=O)C(C)Oc1cc(C)ccc1COc1ccc(-n2nc(C)n(C(F)F)c2=O)cc1 (stereo not given)	none
CCOc1cc(/C=N/NC(=O)c2ccc(CN3CCOCC3)cc2)ccc1OCc1ccccc1	RGS4 act -7.3
c1ccc(COc2ccc(OCCCCN3CCCCC3)cc2)cc1	RGS4 act -10
O=C(NCC1CCN(S(=O)(=O)c2ccccc2)CC1)Nc1ccc(F)cc1F	none
CC(NC(=O)COc1cccnc1[N+](=O)[O-])c1ccc(Cl)cc1 (stereo not given)	RGS4 act -8.1
CCCN1Cc2cccc(C(=O)NCCc3ccccc3)c2C1=O	none
CCOC(=O)Cn1cc(C(=O)c2ccco2)c2ccccc21	none
c1ccc(-c2nc(N3CCOCC3)cc(N3CCOCC3)n2)cc1	none
Cc1cccc(C(=O)Nc2ccc(C(=O)/C=C/c3ccncc3)cc2)c1	MrgX1 allo act 10.6
COc1ccccc1C1=NOC(C)(c2nnc(Cc3ccccc3)o2)C1 (stereo not given)	none
O=C(Nc1cccnc1)c1ccc2nc(-c3ccccc3)c(-c3ccccc3)nc2c1	RGS4 act -9.8
CC(C)NC(=O)c1ccccc1NC(=O)/C=C/c1cccc([N+](=O)[O-])c1	MrgX1 antag -4.5
O=C(COC(=O)CCc1ccc(S(=O)(=O)N2CCOCC2)cc1)NCc1ccccc1	MrgX1 allo act 6.8
COc1ccccc1/C=C/C=N/NC(=O)c1cc(-c2ccc(C)o2)[nH]n1	none
O=C(Nc1nc(-c2ccccc2)cs1)c1ccc(N2CCOCC2)c([N+](=O)[O-])c1	MrgX1 antag -7.4
Brc1ccc(-c2ccc(/C=N/Nc3nc(N4CCOCC4)nc(N4CCOCC4)n3)o2)cc1	none
N=C1/C(=C/c2ccc(OCc3ccccc3)cc2)C(=O)N=C2SC(CC(=O)N3CCOCC3)=NN12	MrgX1 allo act 9.7
CCOc1cc(/C=C2\C(=N)N3N=CSC3=NC2=O)ccc1OS(=O)(=O)c1ccccc1	MrgX1 agonist 57
CC(=O)N(c1nnc(-c2ccc(C)cc2)s1)C1CCCC1	none
Oc1c(Cl)cc(Cl)cc1Sc1cc(Cl)cc(Cl)c1O	MrgX1 agonist 30
O=C(c1ccco1)N1CCC(c2nc3c(nnn3Cc3ccc(F)cc3)c(=O)[nH]2)CC1	none
CCN1CCC2(CC1)N=C(c1ccc(F)cc1)C(=S)N2	RGS4 act -7.4
CCN(CC)CCCNC(=O)C1c2ccccc2Oc2ccccc21	RGS4 act -7.3
Cc1ccc(COn2c(-c3ccc(Cl)cc3Cl)nc3ncccc32)cc1	RGS4 act -8.65
Cc1cccc(N2C(=O)N3[C@H](c4ccc(Br)cc4)[C@@H]4C(=O)N(C(C)(C)C)C(=O)[C@@H]4[C@]3(C)C2=O)c1	none
CC1(C)CC(c2nc(-c3ccc(Cl)cc3)cs2)CCS1 (stereo not given)	MrgX1 allo act 8.7
CC1CCN(CCCCOc2ccc(Br)cc2)CC1	RGS4 act -7.4
COc1ccc(NC(C)=[N+](C)CCNS(=O)(=O)c2ccc(Cl)cc2)cc1	none
CCOC(=O)N1CCN(C(=O)c2cc3c(s2)-c2ccc(Cl)cc2S(=O)(=O)C3)CC1	none
Cc1ccc(S(=O)(=O)N2CCOCC2)cc1NC(=O)Cn1nc(C)c([N+](=O)[O-])c1C	MrgX1 antag -5
O=C1/C(=C\c2ccco2)CCC/C1=C\c1ccco1	MrgX1 allo act 7.6
Cc1ccc(CNC(=O)CSc2nc3ccsc3c(=O)n2Cc2ccc(C(=O)O)cc2)cc1	none
COC(=O)C/C(C)=N/Nc1ccc(S(=O)(=O)N2CCCC2)cc1[N+](=O)[O-]	none
Cc1ccc(-c2csc(NC(=O)C3=NN(c4ccccc4)C(=O)CC3)n2)cc1	MrgX1 antag -4.8
Cc1ccc(-c2csc3ncn(C(C)C(=O)O)c(=O)c23)cc1 (stereo not given)	none
CC(C)(C)c1ccc(NC(=O)N2CCN(c3ccc([N+](=O)[O-])cn3)CC2)cc1	none
C=CCn1c(=O)c(C(=O)NCc2ccccc2)c(O)c2ccccc21	RGS4 act -7.1
COC(=O)CCCC1=CC2=C(c3ccccc3)C(=O)C(C)(OC(=O)C3CCCC3)C(=O)C2=CN1Cc1ccc(OC)cc1 (stereo not given)	none
O=C(C1CCC(=O)N(C2CC2)C1)N1CCC(Oc2cccc(C(F)(F)F)c2)CC1 (stereo not given)	none (no result: MrgX1 allo act, MrgX1 antag, MrgX1 agonist)
O=C1C=C(c2ccc(F)nc2)CCC1	none
COc1cc(/C=C2\C(=N)N3N=CSC3=NC2=O)cc(Br)c1OC(=O)c1ccco1	MrgX1 agonist 34
CCc1nn(C(CC)C(=O)NCCc2ccc(OC)cc2OC)c(=O)c2cc3occc3n12 (stereo not given)	none
